42 compounds from ChEMBL document CHEMBL4480385, “Design, synthesis and molecular docking studies of novel N-arylsulfonyl-benzimidazoles with anti Trypanosoma cruzi activity” (Eur J Med Chem, 2019) can be followed below.

As usually defined, the IC50 is the concentration that inhibits the measured activity by half. For orientation: pIC50 means −log10 of the IC50, conventionally taken in molar units.

For one series, the system named is Vero. Kind of series: Cytotoxicity against African green monkey Vero cells after 72 hrs by propidium iodide/fluorescein diacetate staining based flow cytometry. The series is classed as cell-based. The settings on record: Chlorocebus sabaeus. For orientation: Flow cytometry measures light scatter and fluorescence of single cells or particles in a stream.
Series [1] is described as follows: Inhibition of Trypanosoma cruzi apoenzyme form of PFK.
Series [2] deals with Trypanosoma cruzi. Kind of series: Potency index, ratio benznidazole IC50 to test compound IC50 for anti-trypanosomal activity against Trypanosoma cruzi IRHOD/CO/2008/SN3 epimastigotes. Format: functional. In short, it runs like this:
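Epimastigotes of the SN3 strain were grown in TLM with 10% inactivated FBS at 28 °C in air. Compounds or benznidazole, dissolved in PEG:EtOH (7:3), were added at final levels of 1, 10, 25 and 50 and left for 72 h. Parasites were counted by haemocytometer. IC50 for 50% growth inhibition was fitted by PROBIT, and values are the mean of three experiments.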

Series [3] deals with Trypanosoma cruzi. Kind of series: Anti-trypanosomal activity against Trypanosoma cruzi IRHOD/CO/2008/SN3 epimastigotes after 72 hrs by Neubauer hemocytometric method. Format: functional, organism-based. As to conditions: IRHOD/CO/2008/SN3, 72 h.
Series [4] can be described thus: Selectivity index, ratio of IC50 for African green monkey Vero cells to IC50 for Trypanosoma cruzi IRHOD/CO/2008/SN3 epimastigotes. As to conditions: read-out: Ratio IC50. Format: toxicity.
Series [5] in a line: Inhibition of Trypanosoma cruzi holoenzyme form of PFK.
The test system of series [6] is Trypanosoma cruzi. Kind of series: Inhibition of PFK in Trypanosoma cruzi IRHOD/CO/2008/SN3 epimastigotes assessed as change in acetate excretion at IC25 after 96 hrs by 1H NMR analysis relative to control. The arrangement: scale not given: the % may be the effect or the level left. Summed up: (§1)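 SN3 epimastigotes (starting at 5 × 10⁵ cells/mL) were incubated with compound for 96 h at 28 °C, alongside drug-free control cultures. Cells were pelleted at 400 g for 10 min. Excreted end products in the supernatant were identified and quantified by ¹H NMR against a DSS reference signal, and compared with the controls.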

The subject of series [7] is Trypanosoma cruzi. Nature of the series: Inhibition of PFK in Trypanosoma cruzi IRHOD/CO/2008/SN3 epimastigotes assessed as change in pyruvate excretion at IC25 after 96 hrs by 1H NMR analysis relative to control. The arrangement: scale not given: the % may be the effect or the level left. In short, it runs like this:
as §1

Series [8] has as its system Trypanosoma cruzi. Kind of series: Anti-trypanosomal activity against Trypanosoma cruzi IRHOD/CO/2008/SN3 amastigotes infected in African green monkey Vero cells after 72 hrs by Giemsa-staining based microscopic analysis. Format: functional, organism-based. As to conditions: IRHOD/CO/2008/SN3, Vero.
The test system of series [9] is Trypanosoma cruzi. Kind of series: Inhibition of PFK in Trypanosoma cruzi IRHOD/CO/2008/SN3 epimastigotes assessed as change in succinate excretion at IC25 after 96 hrs by 1H NMR analysis relative to control. The arrangement: scale not given: the % may be the effect or the level left. Summed up:
as §1

Series [10] deals with Trypanosoma cruzi. Kind of series: Inhibition of PFK in Trypanosoma cruzi IRHOD/CO/2008/SN3 epimastigotes assessed as change in L-alanine excretion at IC25 after 96 hrs by 1H NMR analysis relative to control. The arrangement: scale not given: the % may be the effect or the level left. In short, it runs like this: as §1
For series [11], the system named is Trypanosoma cruzi. Kind of series: Inhibition of PFK in Trypanosoma cruzi IRHOD/CO/2008/SN3 epimastigotes assessed as change in D-lactate excretion at IC25 after 96 hrs by 1H NMR analysis relative to control. The arrangement: scale not given: the % may be the effect or the level left. In short, it runs like this: as §1
A short description of series [12]: Selectivity index, ratio of IC50 for African green monkey Vero cells to IC50 for Trypanosoma cruzi IRHOD/CO/2008/SN3 amastigotes infected in African green monkey Vero cells. As to conditions: read-out: Ratio IC50. The series is classed as toxicity.

For `O=[N+]([O-])c1ccccc1S(=O)(=O)n1cnc2ccccc21`, the IC50 with Vero stood at 120 µM; with Trypanosoma cruzi [3] it was 5.5 µM. The same compound came in with a pIC50 in series [1] of 3.74. For the same compound, the “Ratio IC50” value with Trypanosoma cruzi [2] is 3 - 5. For the same compound, in series [4], the selectivity ratio was determined as 22.

With `CC(C)(C)c1ccc(S(=O)(=O)n2cnc3ccccc32)cc1`, the IC50 with Vero amounted to 68.5 µM; in the series on Trypanosoma cruzi [3], 3 µM. Further, in [1], the negative-log IC50 (pIC50) is 3.48. The “Ratio IC50” value in the series with Trypanosoma cruzi [2] is listed as 3 - 5. In addition, in [4], the selectivity ratio came out at 22.5.

Take `O=C(Cc1ccc(Cl)c(Cl)c1)Nc1ccc(S(=O)(=O)Nc2nccs2)cc1`: the pIC50 in series [5] and in series [1] was 1.61 throughout.

With `Cc1cc(N(C)S(=O)(=O)c2ccc(NC(=O)Cc3ccc(Cl)c(Cl)c3)cc2)no1`, the pIC50 in series [5] and in series [1] was 3.41 throughout.

For `Cc1cc(NS(=O)(=O)Cc2ccc(NC(=O)Cc3ccc(Cl)c(Cl)c3)cc2)no1`, the pIC50 in [5] and in series [1] was 3.66 throughout.

With `O=C(Cc1ccc(Cl)c(Cl)c1)Nc1ccc(S(=O)(=O)Nc2ccccc2)cc1`, the pIC50 in [5] and in [1] was 4.21 each time.

On to `Cc1cc(NS(=O)(=O)c2ccc(NC(=O)Cc3ccc(C)c(C)c3)cc2)no1`, for which the negative-log IC50 (pIC50) in [5] and in [1] was 3.81 in each case.

Turning to `Cc1cc(NS(=O)(=O)c2ccc(NC(=O)Cc3ccc(Cl)cc3)cc2)no1`, the pIC50 in [5] is 3.11; in series [1], 3.21.

Consider `Cc1cc(NS(=O)(=O)c2ccc(NC(=O)Cc3ccc(F)c(Cl)c3)cc2)no1`, for which the pIC50 in [5] and in series [1] was 2.66 throughout.

Turning to `Cc1cc(NS(=O)(=O)c2ccc(NC(=O)Cc3ccc4ccccc4c3)cc2)no1`, the pIC50 in [5] is reported as 3.26; in [1] it was 3.31.

As to `O=C(Cc1ccc(F)c(Cl)c1)Nc1ccc(S(=O)(=O)Nc2nncs2)cc1`, the pIC50 in series [5] and in [1] was 2.23 throughout.

As for `Cc1cc(NS(=O)(=O)c2ccc(NC(=O)Cc3ccc(C)c(F)c3)cc2)no1`, the negative-log IC50 (pIC50) in series [5] and in series [1] was 3.81 in each case.

Consider `O=C(Cc1ccc(Cl)c(Cl)c1)Nc1ccc(S(=O)(=O)Nc2cc[nH]n2)cc1`, for which the pIC50 in [5] and in series [1] was 2.86 each time.

With `O=C(Cc1ccc(F)c(Cl)c1)Nc1ccc(S(=O)(=O)Nc2nccs2)cc1`, the pIC50 in [5] and in [1] was 2.07 throughout.

For `Cc1cc(NS(=O)(=O)c2ccc(NC(=O)Cc3ccc(Cl)c(F)c3)cc2)no1`, the negative logarithm of the IC50 (pIC50) in [5] and in series [1] was 2.81 in each case.

On to `CN(C)c1cccc(NS(=O)(=O)c2ccc(NC(=O)Cc3ccc(Cl)c(Cl)c3)cc2)c1`, for which the pIC50 in [5] and in series [1] was 4.11 throughout.

As to `Cc1cc(NS(=O)(=O)c2ccc(NC(=O)Cc3ccc(Cl)cc3Cl)cc2)no1`, the pIC50 in [5] and in [1] was 4.21 in each case.

As for `O=C(Cc1ccc(Cl)c(Cl)c1)Nc1ccc(S(=O)(=O)Nc2nncs2)cc1`, the negative-log IC50 (pIC50) in series [5] and in [1] was 1.72 throughout.

As for `Cc1cc(NS(=O)(=O)c2ccc(NC(=O)C(C)(C)c3ccc(Cl)c(Cl)c3)cc2)no1`, the pIC50 in [5] and in series [1] was 4.56 throughout.

As for `Cc1cc(NS(=O)(=O)c2ccc(NCCc3ccc(Cl)c(Cl)c3)cc2)no1`, the pIC50 in series [5] and in series [1] was 4.21 throughout.

Turning to `Cc1ccc(S(=O)(=O)n2cnc3ccccc32)cc1`, the figures for the IC50 in the series with Vero and with Trypanosoma cruzi [3] were 108 µM and 23.8 µM, respectively. In series [1], the pIC50 was found to be 4.38. Besides, the selectivity ratio in series [4] came out at 4.5.

Consider `O=S(=O)(c1ccccc1)n1cnc2ccccc21`, for which the Activity is 3.31% in the series with Trypanosoma cruzi [6]; -13.4% in the series on Trypanosoma cruzi [7]; -16% with Trypanosoma cruzi [9]; -3.24% with Trypanosoma cruzi [10]; 16.4% in the series on Trypanosoma cruzi [11]. Further, the IC50 in the series on Vero stood at 1770 µM; with Trypanosoma cruzi [8], 37.3 µM; in the series with Trypanosoma cruzi [3], 9 µM. The same compound had a negative-log IC50 (pIC50) in series [1] of 3.95. In addition, the figures for the selectivity ratio in [12] and in series [4] were 47.3 and 196, respectively.

`O=C(Cc1ccc(Cl)c(Cl)c1)Nc1ccc(S(=O)(=O)Nc2ccon2)cc1`: the pIC50 in [5] and in [1] was 2.11 in each case.

Consider `O=C(Cc1ccc(Cl)c(Cl)c1)Nc1ccc(S(=O)(=O)Nc2cccc(O)c2)cc1`, for which the pIC50 in series [5] was 3.16; in series [1] it was 3.26.

`Cc1cc(NS(=O)(=O)C2CCN(C(=O)Cc3ccc(Cl)c(Cl)c3)CC2)no1`: the pIC50 in series [5] and in [1] was 4.16 throughout.

With `O=S(=O)(c1ccc(C(F)(F)F)cc1)n1cnc2ccccc21`, the Activity with Trypanosoma cruzi [6] was 11.8%; with Trypanosoma cruzi [7] it was 10.6%; in the series with Trypanosoma cruzi [9] it was -7.22%; with Trypanosoma cruzi [10] it was 9.92%; in the series with Trypanosoma cruzi [11], 25.8%. Further, the figures for the IC50 in the series with Vero, in the series with Trypanosoma cruzi [8] and in the series with Trypanosoma cruzi [3] were 460 µM, 24 µM and 6.2 µM, respectively. Also, the pIC50 in [1] is listed as 3.79. The results for the selectivity ratio in series [12] and in series [4] were 19.2 and 74.8, respectively.

With `CC(=O)c1ccc(S(=O)(=O)n2cnc3ccccc32)cc1`, the IC50 amounted to 656 µM in the series with Vero and 26.8 µM in the series on Trypanosoma cruzi [3]. In [1], this compound came in with a pIC50 of 4.43. In addition, the selectivity ratio in series [4] came to 24.5.

With `O=S(=O)(c1ccc(Cl)cc1)n1cnc2ccccc21`, the half-maximal inhibitory concentration (IC50) amounted to 122 µM with Vero and 16.8 µM in the series on Trypanosoma cruzi [3]. In series [1], this compound displayed a pIC50 of 4.23. The selectivity ratio in [4] amounted to 7.3.

For `COc1ccc(CC(=O)Nc2ccc(S(=O)(=O)Nc3cc(C)on3)cc2)cc1C`, the pIC50 in [5] and in [1] was 4.31 in each case.

For the compound `Cc1cc(NS(=O)(=O)c2ccc(NC(=O)Cc3ccc(Cl)c(Cl)c3)cc2)n(C)n1`, the pIC50 was found to be 2.96 in [5] and 3.06 in [1].

Regarding `Cc1cc(NS(=O)(=O)c2ccc(NC(=O)CCc3ccc(Cl)c(Cl)c3)cc2)no1`, the pIC50 in [5] and in series [1] was 4.06 in each case.

On to `Cc1cc(NS(=O)(=O)c2ccc(NC(=O)c3ccc(Cl)c(Cl)c3)cc2)no1`, for which the pIC50 in series [5] and in series [1] was 4.31 each time.

For `O=S(=O)(c1ccc(Br)cc1)n1cnc2ccccc21`, the IC50 amounted to 1190 µM in the series with Vero, 35.7 µM with Trypanosoma cruzi [8] and 23.5 µM with Trypanosoma cruzi [3]. Also, the pIC50 in series [1] was 4.37. Besides, the selectivity ratio in series [12] was 33.3; in series [4], 50.5.

In the case of `Cc1cc(NS(=O)(=O)c2ccc(NC(=O)Cc3cccc(Cl)c3)cc2)no1`, the pIC50 in series [5] and in series [1] was 3.46 in each case.

As for `Cc1cc(NS(=O)(=O)c2cccc(NC(=O)Cc3ccc(Cl)c(Cl)c3)c2)no1`, the pIC50 in series [5] and in [1] was 4.21 throughout.

For the compound `Cc1cc(NS(=O)(=O)c2ccc(NC(=O)Cc3ccc(Cl)c(C(F)(F)F)c3)cc2)no1`, the pIC50 in series [5] was found to be 2.86; in [1], 2.96.

Regarding `Cc1cc(NS(=O)(=O)c2ccc(C(=O)NCc3ccc(Cl)c(Cl)c3)cc2)no1`, the pIC50 in series [5] and in series [1] was 3.51 each time.

In the case of `O=S(=O)(c1cccc(C(F)(F)F)c1)n1cnc2ccccc21`, the IC50 in the series with Vero turned out to be 59.8 µM; in the series with Trypanosoma cruzi [3], 13.9 µM. Besides, the pIC50 in series [1] was 4.14. The selectivity ratio in series [4] worked out at 4.3.

For the compound `Cc1cc(NS(=O)(=O)c2ccc(NC(=O)Cc3ccc(Cl)c(Cl)c3)cc2)no1`, the pIC50 in [5] and in [1] was 2.36 each time.

Regarding `Cc1cc(NS(=O)(=O)c2ccc(NC(=O)Cc3ccccc3)cc2)no1`, the pIC50 in series [5] and in series [1] was 4.31 in each case.

As for `O=[N+]([O-])c1ccc(S(=O)(=O)n2cnc3ccccc32)cc1`, the IC50 in the series on Vero was found to be 347 µM; with Trypanosoma cruzi [3], 2.6 µM. The same compound returned a pIC50 in series [1] of 3.41. Moreover, in the series on Trypanosoma cruzi [2], the “Ratio IC50” value is recorded as 3 - 5. Also, the selectivity ratio in series [4] came to 135.

With `Cc1cc(NS(=O)(=O)c2ccc(N(C)C(=O)Cc3ccc(Cl)c(Cl)c3)cc2)no1`, the pIC50 in series [5] amounted to 3.06; in series [1], 3.16.
